Calls of active or inactive are those of the source. No cut-off for these calls is given here.
Tests used:
RAW264.7 [1] = experiment: Inhibition of LPS and INF-gamma-induced NO production in mouse RAW264.7 cells; type: functional, cell-based
How it was run: (§1)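 Cells seeded at 1.2 × 10^6 cells/mL, preincubated 2 h at 37 °C. Test compound added together with E. coli LPS (100 ng/mL) and recombinant mouse IFN-γ (0.33 ng/mL), then incubated at 37 °C, usually 16 h. Nitrite in chilled culture supernatant measured with Griess reagent (1% sulfanilamide in 5% H3PO4, 0.1% naphthylethylenediamine) against NaNO2 standards, read at 550 nm minus 630 nm background.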

RAW264.7 [2] = experiment: Inhibition of LPS and INF-gamma-induced NO production in mouse RAW264.7 cells at 10 ug/mL; type: functional, cell-based; how it was run: as §1
RAW264.7 [3] = experiment: Cytotoxicity against mouse RAW264.7 cells at 10 ug/mL; type: cell-based
How it was run: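 MTT assay. Compound given at 0.3–10 µg/mL during LPS/IFN-γ treatment for 24 h.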

RAW264.7 [4] = experiment: Inhibition of LPS and INF-gamma-induced iNOS mRNA expression in mouse RAW264.7 cells by RT-PCR analysis; type: functional, cell-based
How it was run: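 Cells at 1.2 × 10^6 cells/mL, preincubated 2 h at 37 °C, then test compound added with LPS (100 ng/mL) and IFN-γ (0.33 ng/mL) for about 8 h. Total RNA (250 ng) reverse-transcribed with oligo(dT) primer. iNOS and GAPDH amplified with specific primers for 25 cycles (94 °C 1 min, 60 °C 1 min, 72 °C 1.5 min).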

| Structure (SMILES) | IC50 (RAW264.7 [1]) [µM] | Activity (RAW264.7 [2]) | Activity (RAW264.7 [3]) | Activity (RAW264.7 [4]) |
| --- | --- | --- | --- | --- |
| CC(C)=CC(=O)C/C(C)=C/CC[C@@]1(C)Oc2c(c(=O)oc3cc(O)ccc23)[C@@H]1C | 24.6 |  |  |  |
| CC(C)=CCC/C(C)=C/CC[C@@]1(C)Oc2c(c(=O)oc3cc(O)ccc23)[C@H]1C |  | inactive | Non-toxic |  |
| CC(C)=CCC/C(C)=C/CC[C@@]1(C)Oc2c(c(=O)oc3cc(O)ccc23)[C@@H]1C |  | inactive | Non-toxic |  |
| CC(C)=CC(=O)C/C(C)=C/CC[C@@]1(C)Oc2c(c(=O)oc3cc(O)ccc23)[C@H]1C (relative stereo) | 31.2 |  |  |  |
| CC(C)=CC(=O)/C=C(\C)CCC[C@@]1(C)Oc2c(c(=O)oc3cc(O)ccc23)[C@@H]1C (relative stereo) [FUKANEFUROMARIN A] | 13 |  |  |  |
| CC(C)=CC(=O)/C=C(\C)CCC[C@@]1(C)Oc2c(c(=O)oc3cc(O)ccc23)[C@H]1C (relative stereo) [FUKANEFUROMARIN B] | 16.2 |  |  |  |
| CC(C)=CC(=O)/C=C(/C)CCC[C@@]1(C)Oc2c(c(=O)oc3cc(O)ccc23)[C@@H]1C (relative stereo) [FUKANEFUROMARIN C] | 11.1 |  |  | Dose-dependent effect |
| CC(C)=CC(=O)/C=C(/C)CCC[C@@]1(C)Oc2c(c(=O)oc3cc(O)ccc23)[C@H]1C (relative stereo) [FUKANEFUROMARIN D] | 8.9 |  |  | Dose-dependent effect |

From ChEMBL document CHEMBL1146506, “Sesquiterpene coumarins from Ferula fukanensis and nitric oxide production inhibitory effects” (J Nat Prod, 2004)
